pIC50: −log10 of the molar value.
Legend:
[1] = Selectivity index, ratio of IC50 for human HepG2 cells to IC50 for Trypanosoma cruzi Tulahuen C2C4; type: toxicity, cell-based; conditions: read-out: Ratio IC50
Summary of the method: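 SI computed as XTT cytotoxicity IC50 divided by amastigote IC50.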

Trypanosoma cruzi = assay: Trypanocidal activity against Trypanosoma cruzi Tulahuen C2C4 amastigotes infected in rat L6 cells after 4 days; type: functional, organism-based; conditions: Tulahuen C2C4, L6, 96 h
HepG2 = assay: Cytotoxicity against human HepG2 cells after 24 hrs by XTT assay; type: cell-based; conditions: HepG2, 24 h
Summary of the method: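 Cells kept in DMEM with 10% FCS, penicillin/streptomycin and bicarbonate at 37 °C, 5% CO2; plated at 5 × 10⁴ cells/well 24 h before treatment. Exposed 24 h to […] in DMSO (final 0.44% v/v). After two PBS washes, XTT reagent added for 1 h at 37 °C; OD 450 nm minus 690 nm, normalized to medium-only controls.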

[2] = Induction of NO release assessed as nitrite level; type: physicochemical
Summary of the method: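 Indirect measurement on a Sievers NOA 280 nitric oxide analyser; compounds dissolved in DMSO (1 mg in 200 µL) and analysed in oxygenated medium. Nitrite anion, the NO degradation byproduct, quantified; result given as IC50.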

[3] = Permeability across apical to basolateral side in human Caco2 cells; type: ADME, cell-based; conditions: Caco-2, read-out: permeability
Summary of the method: (§1)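 Caco-2 grown 21 days on Transwell filters (seeded 5 × 10⁴ cells/cm²); monolayer integrity checked by TEER and fluorescein, metoprolol, amoxicillin markers. […] compound in HBSS pH 7.4 dosed A→B and B→A, basolateral pH 7.4, 37 °C, orbital shaking 25 rpm. Quantified by HPLC-UV 254 nm (C18, 35 °C, phosphate pH 3.5/acetonitrile 50:50). Papp = (VR·ΔQ/Δt)/(A·C0), using only receiver concentrations under 10% of donor.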

Cruzipain = Cruzipain (Trypanosoma cruzi, UniProt P25779); assay: Inhibition of Trypanosoma cruzi cruzain expressed in Escherichia coli M15/DH5alpha using Z-Phe-Arg-AMC as substrate by spectrofluorometry
Cruzipain, sequence (P25779 whole entry, the tested form may be a part): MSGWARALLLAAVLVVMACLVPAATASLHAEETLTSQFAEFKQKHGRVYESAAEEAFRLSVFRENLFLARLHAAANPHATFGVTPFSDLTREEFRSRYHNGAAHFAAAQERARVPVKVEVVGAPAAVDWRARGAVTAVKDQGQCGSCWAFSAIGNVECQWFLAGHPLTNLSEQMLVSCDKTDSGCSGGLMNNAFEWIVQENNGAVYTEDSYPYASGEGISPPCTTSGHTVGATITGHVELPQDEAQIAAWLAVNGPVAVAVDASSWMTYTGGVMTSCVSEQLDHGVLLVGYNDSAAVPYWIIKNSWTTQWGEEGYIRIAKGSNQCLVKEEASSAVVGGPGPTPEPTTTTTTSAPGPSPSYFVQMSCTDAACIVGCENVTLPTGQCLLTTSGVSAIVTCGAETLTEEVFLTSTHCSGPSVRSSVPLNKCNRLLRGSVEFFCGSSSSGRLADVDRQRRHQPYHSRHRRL
Summary of the method: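 C-terminally truncated cruzain (0.64 nM) in 50 mM sodium phosphate, 100 mM NaCl, 5 mM EDTA, 5 mM DTT, pH 6.5, preincubated 5 min at room temperature with inhibitor before adding Z-Phe-Arg-AMC. AMC release followed by fluorescence (ex 355, em 460 nm). IC50 by nonlinear regression of activity relative to no-inhibitor control.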

[4] = Permeability across basolateral to apical side in human Caco2 cells; type: ADME, cell-based; conditions: Caco-2, read-out: permeability; summary of the method: as §1
[5] = Efflux ratio of permeability from basolateral to apical side over apical to basolateral side in human Caco2 cells; type: ADME, cell-based; conditions: Caco-2

| Compound | selectivity ratio [1] | pIC50 (Trypanosoma cruzi) | pIC50 (HepG2) | pIC50 [2] | Papp A→B [3] | pIC50 (Cruzipain) | Papp B→A [4] | efflux ratio [5] |
| --- | --- | --- | --- | --- | --- | --- | --- | --- |
| O=C(Cn1ccnc1[N+](=O)[O-])NCc1ccccc1 [BENZNIDAZOLE] | 18.7 | 5.82 | 4.55 | – | – | – | – | – |
| Cc1c(/C=N/NC(=O)Cc2ccccc2)no[n+]1[O-] | – | < 4.00 | – | 3.05 | – | – | – | – |
| O=C(N/N=C/c1c(-c2ccccc2)no[n+]1[O-])c1cccc([N+](=O)[O-])c1 | – | 4.82 | – | 3.04 | – | – | – | – |
| Cc1c(/C=N/NC(=O)c2ccco2)no[n+]1[O-] | – | 5.17 | – | 2.91 | – | – | – | – |
| Cc1c(/C=N/NC(=O)c2ccc(Br)cc2)no[n+]1[O-] | – | 4.56 | – | 3.99 | – | – | – | – |
| Cc1c(/C=N/NC(=O)c2ccccc2Nc2ccccc2)no[n+]1[O-] | – | 5.24 | – | 3.91 | – | – | – | – |
| O=C(N/N=C/c1c(-c2ccccc2)no[n+]1[O-])c1ccccc1 | – | < 4.00 | – | 3.88 | – | – | – | – |
| O=C(N/N=C/c1c(-c2ccccc2)no[n+]1[O-])c1ccc(Cl)cc1 | – | < 4.00 | – | 2.37 | – | – | – | – |
| Cc1c(/C=N/NC(=O)c2ccccc2)no[n+]1[O-] | – | < 4.00 | – | 3.68 | – | – | – | – |
| Cc1c(/C=N/NC(=O)c2ccc([N+](=O)[O-])cc2)no[n+]1[O-] | 28.1 | 5.54 | 4.09 | 3.62 | 43.2 ×10⁻⁶ cm/s | 4.95 | 37.6 ×10⁻⁶ cm/s | 0.87 |
| O=C(N/N=C/c1c(-c2ccccc2)no[n+]1[O-])c1ccc([N+](=O)[O-])cc1 | 15.7 | 5.54 | 4.34 | 3.96 | 0.82 ×10⁻⁶ cm/s | 4.82 | 0.52 ×10⁻⁶ cm/s | 0.63 |
| Cc1c(/C=N/NC(=O)c2ccc(Cl)cc2)no[n+]1[O-] | – | 4.84 | – | 4.25 | – | – | – | – |
| O=C(Cc1ccccc1)N/N=C/c1c(-c2ccccc2)no[n+]1[O-] | – | 5.04 | – | 4.48 | – | – | – | – |
| Cc1c(/C=N/NC(=O)c2cccc([N+](=O)[O-])c2)no[n+]1[O-] | – | 5.00 | – | 4.28 | – | – | – | – |
| O=C(N/N=C/c1c(-c2ccccc2)no[n+]1[O-])c1ccco1 | – | 5.09 | – | 3.06 | – | – | – | – |
| O=C(N/N=C/c1c(-c2ccccc2)no[n+]1[O-])c1ccc(Br)cc1 | – | < 4.00 | – | 3.22 | – | – | – | – |

— ChEMBL document CHEMBL3286336, “Design, synthesis and biological evaluation of hybrid bioisoster derivatives of N-acylhydrazone and furoxan groups with potential and selective anti-Trypanosoma cruzi activity” (Eur J Med Chem, 2014)
